Assay results published in ChEMBL document CHEMBL4251658, “Cytotoxic and Noncytotoxic Metabolites from Teratosphaeria sp. FL2137, a Fungus Associated with Pinus clausa” (J Nat Prod, 2018).

Columns and labels:
Type in all cases: functional, cell-based
[1] = tested on: SF-268; assay: Cytotoxicity against human SF268 cells by resazurin dye based Alamar blue assay
How it was run: (§1)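 Resazurin-based colorimetric (Alamar Blue) read-out of in vitro cytotoxicity in human cancer lines: NCI-H460 non-small-cell lung, SF-268 CNS glioma, MCF-7 breast, PC-3M metastatic prostate adenocarcinoma, MDA-MB-231 breast adenocarcinoma. Doxorubicin served as positive control and DMSO as negative control. Run in triplicate. Compounds tested up to 5.0 μM; IC50 values derived.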

[2] = tested on: MDA-MB-231; assay: Cytotoxicity against human MDA-MB-231 cells by resazurin dye based Alamar blue assay; how it was run: as §1
[3] = tested on: MCF7; assay: Cytotoxicity against human MCF7 cells by resazurin dye based Alamar blue assay; how it was run: as §1
[4] = tested on: NCI-H460; assay: Cytotoxicity against human NCI-H460 cells by resazurin dye based Alamar blue assay; how it was run: as §1
[5] = tested on: PC-3M; assay: Cytotoxicity against human PC3M cells by resazurin dye based Alamar blue assay; how it was run: as §1

In the case of COc1cc(O)c2c(c1)C(=O)c1cocc1C2=O [MONOSPORASCONE], the IC50 [1] is reported as greater than 5 µM, the IC50 [2] is reported as 3.8 µM and the IC50 [3] is reported as greater than 5 µM. For the same molecule, the IC50 [4] was greater than 5 µM and the IC50 [5] was greater than 5 µM.
COc1cc(O)c2c(c1)C(=O)C(C)=CC2=O showed an IC50 [1] greater than 5 µM, an IC50 [2] of 1.2 µM and an IC50 [3] of 3.1 µM. It also gave an IC50 [4] greater than 5 µM and an IC50 [5] of 4.9 µM.
Work on COc1cccc2c1C(=O)c1c(O)c3c(c(O)c1C2=O)C[C@@](O)(C(=O)CO)C[C@@H]3O[C@H]1C[C@H](N)[C@H](O)[C@H](C)O1 [DOXORUBICIN] yielded an IC50 [2] of 0.6 µM, an IC50 [4] of 0.4 µM and an IC50 [5] of 0.2 µM.
